This is a sample that favours compounds with a hit; in the whole collection about 2.9% have one here.
MEKK3 PB1 HTS – raises or lowers MEK5 binding to the human MEKK3 PB1 domain; actives 1.4% (n = 290,000); bead-based flow cytometry, Alexa488-MEK5 binding to MEKK3; actives lie on both sides; 0 = blocked by unlabeled MEK5, 100 = vehicle; binding response (% of control), % at 10 µM;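 active means binding response more than 3 SD above or below the average of its plate-row segment, actives on both sides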;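 further: Alexa488 bead fluorescence after subtracting the streptavidin-only scavenger bead signal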
Target sequence (Q99759 whole entry, looked up, the tested form may be a part): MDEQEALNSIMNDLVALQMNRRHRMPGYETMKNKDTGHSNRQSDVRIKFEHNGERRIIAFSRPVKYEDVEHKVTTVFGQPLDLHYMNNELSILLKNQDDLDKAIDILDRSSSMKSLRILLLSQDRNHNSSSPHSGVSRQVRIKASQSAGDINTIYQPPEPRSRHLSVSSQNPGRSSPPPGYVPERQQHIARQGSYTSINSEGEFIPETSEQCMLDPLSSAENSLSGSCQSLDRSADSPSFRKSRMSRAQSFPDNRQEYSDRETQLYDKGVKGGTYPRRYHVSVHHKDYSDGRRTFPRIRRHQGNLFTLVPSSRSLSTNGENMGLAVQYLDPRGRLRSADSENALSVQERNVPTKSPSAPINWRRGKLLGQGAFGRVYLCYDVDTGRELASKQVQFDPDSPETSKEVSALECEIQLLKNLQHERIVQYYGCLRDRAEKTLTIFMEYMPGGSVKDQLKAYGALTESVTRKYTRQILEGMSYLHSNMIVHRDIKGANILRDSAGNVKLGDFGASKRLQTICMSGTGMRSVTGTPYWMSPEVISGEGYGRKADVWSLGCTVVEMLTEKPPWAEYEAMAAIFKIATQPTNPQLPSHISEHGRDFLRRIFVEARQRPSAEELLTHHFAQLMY
UBC13 inh – human UBC13 polyubiquitination inhibition. P61088. UBC13 polyubiquitin chain formation, TR-FRET. inhibition, % at 20 µM. actives 0.47% (n = 330,000); in the data active means inhibition above about 45%, passing the limit was not always enough
MEKK2mut PB1 HTS – signal of MEK5 binding to mutant human MEKK2 PB1 domain; bead flow cytometry, Alexa488-MEK5 binding to MEKK2 mutant; percent response, % at 10 µM; actives 0.35% (n = 290,000); AID 1530; in the data active means percent response above about 24%, passing the limit was not always enough
Apaf1 inhib – inhibitors of human Apaf-1 apoptosome; O14727; actives 0.71% (n = 330,000); inhibition, % at 20 µM; AID 489030; reconstituted apoptosome caspase-3 activity, DEVD-Rh110 fluorescence; active means inhibition of at least 40% at 20 µM;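 further: plate controls were DMSO wells for no effect and DEVD-CHO caspase inhibitor wells for full effect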
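Material: reconstituted apoptosome with Apaf-1, cytochrome c, caspase-9, procaspase-3, dATP. Technique: Rh110 fluorescence intensity. Buffer or medium: pH 7.5 Hepes buffer with CHAPS, BSA, DTT. Times: 30 min plus 50 min, RT.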
MEKK2wt PB1 HTS – raises or lowers MEK5 binding to wildtype human MEKK2 PB1 domain; Q9Y2U5; bead flow cytometry, Alexa488-MEK5 binding to MEKK2 WT; actives lie on both sides; binding response (% of control), % at 10 µM; actives 1.1% (n = 290,000); AID 1531; in the data active means binding response below about 67% or above about 130%
MEKK2wt confirm – raises or lowers MEK5 binding to wildtype human MEKK2, retest; binding response (% of control), % at 10 µM; bead flow cytometry, Alexa488-MEK5 binding to MEKK2 WT; actives lie on both sides; actives 2.4% (n = 5,900); shares compounds with MEKK3 PB1 HTS; in the data active means binding response below about 16% or above about 210%; inactive means in between
MEKK2mut confirm – signal of MEK5 binding to mutant human MEKK2, retest. shares compounds with MEKK3 PB1 HTS. bead flow cytometry, Alexa488-MEK5 binding to MEKK2 mutant. percent response, % at 10 µM. actives 2% (n = 5,900). AID 1893; in the data active means percent response mostly above about 71%, no sharp cut-off; inactive means mostly below about 38%;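 further: higher means compound restores mutant binding toward wildtype level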
MEKK3-MEK5 inh – MEKK3-MEK5 PB1 inhibition, single concentration confirmation; shares compounds with MEKK3 PB1 HTS; bead flow cytometry, Alexa488-MEK5 binding to MEKK3; hits give low values; binding response (% of control), % at 10 µM; actives 1.8% (n = 5,900); AID 1894;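 active means binding response below 72% of control, or above a set upper limit, though filed actives all read lower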;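 further: 100% = DMSO only wells and 0% = binding blocked by excess unlabeled MEK5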
* hit, by the source's call; ? = inconclusive; . = no result shown; + = active, no number; [ ] = another dose, or the depositor's remark.

SMILES | MEKK3 PB1 HTS | UBC13 inh | MEKK2mut PB1 HTS | Apaf1 inhib | MEKK2wt PB1 HTS | MEKK2wt confirm | MEKK2mut confirm | MEKK3-MEK5 inh
COc1cc(/C=C/c2ccc3cccc(OC)c3n2)c(OC(C)=O)c([N+](=O)[O-])c1 | 98 | -83 | -2 | 17 | 93 | . | . | .
CCN(CC)CCN(C(=O)c1ccc(S(=O)(=O)N2CCCCC2)cc1)c1nc2cc3c(cc2s1)OCO3 | 132* | 39 | 2 | -6 | 127 | 132 | 31 | 110
COc1nc2c(c(-c3cc(Br)cs3)c1C#N)Cc1ccccc1-2 | 133* | 19 | 25 | 11 | 127 | 98 | -4 | 102
COc1ccc(/C=N/Nc2nc(=O)[nH]nc2C)cc1[N+](=O)[O-] | 124 | -45 | 0 | -8 | 105 | . | . | .
Cc1ccc(S(=O)(=O)N2CCC(C(=O)NCCCN3CCCCCC3)CC2)cc1 | 102 | 3 | 25 | 14 | 160* | 179 | 48 | 111
COc1ccc(C2=NN(C(C#N)c3ccc(OC)cc3)C(c3ccccc3)C2)cc1 (stereo not given) | 100 | . | -1 | . | 93 | . | . | .
CCC(C)n1c(=O)c2sccc2n2c(CCCC(=O)N3CCC(C(N)=O)CC3)nnc12 (stereo not given) | 102 | -6 | 5 | 16 | 104 | . | . | .
CSCC[C@H](NC(=O)C1CCCC1)c1nc2ccccc2[nH]1 | 69*[inhibitor] | 1 | -16 | 2 | 68 | 108 | 5 | 104
Cc1ccc(N/C=C/c2onc(C)c2[N+](=O)[O-])cc1 | 37*[inhibitor] | -56 | -13 | -18 | 33*[inhibitor] | 97 | -4 | 100
COc1cc(-c2csc(CCn3nc(C)cc3C)n2)cc(OC)c1OC | 122 | 7 | + | -5 | . | 99 | -3 | 97
COCCCn1c(=O)c2sccc2n(Cc2ccccc2)c1=O | 103 | 10 | 2 | -5 | 98 | . | . | .
N/C(Cc1ccc([N+](=O)[O-])cc1)=N\OC(=O)Cc1ccc(Cl)cc1 | 71*[inhibitor] | -7 | 1 | 5 | 101 | 104 | 1 | 98
Cc1ccc(OCCC(=O)Nc2ccc(C)c(F)c2)cc1 | 100 | 8 | -5 | 0 | 102 | . | . | .
COc1ccc(Cl)cc1NC(=O)C[n+]1ccccc1 | 105 | 8 | 3 | -8 | 108 | . | . | .
FC(F)(F)c1cc(-c2ccco2)nc(NCc2cccs2)n1 | 122* | -11 | 5 | 11 | 106 | 93 | -2 | 94
CC1CCCN(CCOc2ccc(Br)cc2)C1 (stereo not given) | 198* | 3 | 0 | -10 | 112 | 91 | -12 | 87
Oc1ccccc1-c1cc(-c2ccco2)[nH]n1 | 103 | -7 | -1 | 10 | 96 | . | . | .
CN1/C(=C\C(=O)c2cccnc2)C(C)(C)c2ccccc21 | 147* | -18 | 0 | 0 | 105 | 85 | -9 | 76
CCOc1cc(S(=O)(=O)n2cnc(C)c2)ccc1Cl | 148* | 6 | 2 | 12 | 123 | 93 | -2 | 101
O=C(OC(C(=O)NC1CCCC1)c1ccncc1)C1=Cc2ccccc2OC1 (stereo not given) | 103 | 7 | 2 | 9 | 101 | . | . | .
CCOC(=O)CSc1cc(=O)n(CC)c2ccccc12 | 129* | 18 | 8 | 2 | 123 | 100 | 3 | 103
COc1ccc(N=C2S/C(=C\c3ccc(C)s3)C(=O)N2CC(C)C)cc1 | 107 | -2 | 11 | 17 | 106 | . | . | .
CCc1nc(N2CCN(C(=O)CCl)CC2)c2c3c(sc2n1)CC(C)CC3 (stereo not given) | 111 | 31 | 39* | 19 | 153* | 141 | 25 | 100
COCCCNC(=S)NC1CC2CCCC(C1)N2Cc1cccs1 (stereo not given) | 79 | 8 | -9 | -18 | 87 | . | . | .
Cn1nccc1C(=O)N1CCN(S(=O)(=O)c2ccc(Br)s2)CC1 | 100 | 2 | 5 | 9 | 105 | . | . | .
SMILES | MEKK3 PB1 HTS | UBC13 inh | MEKK2mut PB1 HTS | Apaf1 inhib | MEKK2wt PB1 HTS | MEKK2wt confirm | MEKK2mut confirm | MEKK3-MEK5 inh
CNS(=O)(=O)c1ccc(NS(=O)(=O)c2ccccc2F)cc1 | 104 | 12 | -1 | -28 | 98 | . | . | .
CCOCCCNC(=S)N1CCN(c2nc(-c3ccccc3)cs2)CC1 | 101 | 8 | 6 | 8 | 106 | . | . | .
Cc1ccc2nc3c(cc2c1)c(NC(=O)C(C)(C)C)nn3CC(C)C | 98 | -7 | -4 | 15 | 99 | . | . | .
COC(=O)c1csc(S(=O)(=O)N2CCOCC2)c1OC | 105 | -1 | 1 | -4 | 105 | . | . | .
O=C(N/N=C/c1ccc(F)cc1)c1ccccc1 | 108 | -6 | -4 | -2 | 96 | . | . | .
CCOCCCNC(=O)C(NC(=O)c1ccc2c(c1)OCO2)c1ccccc1 (stereo not given) | 43*[inhibitor] | 0 | -14 | -20 | 54 | 105 | 2 | 105
COC(=O)[C@@H](Cc1c[nH]c2ccccc12)NC(=O)CCC(=O)c1ccc(F)cc1 | 104 | -9 | 1 | 4 | 104 | . | . | .
CCN(CC1CCCO1)C(=O)CCc1nnc(CCc2ccccc2OC)o1 (stereo not given) | 97 | 4 | 4 | -3 | 101 | . | . | .
CN(C)CCc1cc2c(c3c1ccc1ccccc13)OCO2 | 110 | ? | 19 | 8 | 174* | 141 | 25 | 105
Cc1cccc(NC(=S)NCCCN2CCOCC2)c1 | 138* | 4 | 1 | -1 | 112 | 101 | 3 | 104
COc1ccc(C2NCCc3c2[nH]c2ccccc32)cc1COc1ccc(F)cc1 (stereo not given) | 62*[inhibitor] | 47* | 2 | -6 | 140* | 205 | 69 | 114
COc1cccc(Nc2nc(-c3sc(NC(=O)CC(C)C)nc3C)cs2)c1 | 105 | -17 | 2 | 9 | 109 | . | . | .
CC(C)(C)c1ccc(NC(=O)c2c(F)cccc2Cl)cc1 | 47*[inhibitor] | -4 | -61 | 2 | 34*[inhibitor] | 105 | 5 | 105
CC1CCN(C(=O)CCC(=O)Nc2nnc(C3CCCCC3)s2)CC1 | 85 | -1 | -14 | 19 | 91 | . | . | .
Cc1ccc(-c2cc(N)n(-c3ccc(F)cc3)n2)cc1 | 80 | 12 | -5 | -11 | 84 | . | . | .
CN1CCN(Cn2cc(/C=C/C(=O)c3ccccc3)c3ccccc32)CC1 | 104 | 15 | 18 | -2 | 142* | 111 | 1 | 101
Cc1cc(N=Nc2ccc(C)c(N=Nc3cc(C)c(N)cc3N)c2)c(N)cc1N | 67*[inhibitor] | -69 | -7 | 9 | 76 | 89 | 10 | 70*
COc1ccc(/C=N\NC(=O)CCc2c(C)n[nH]c2C)c(OC)c1OC | 134* | 4 | 2 | -11 | 109 | 111 | 3 | 100
COc1ccc(-n2c(=O)c3ccccc3n(Cc3cccc(C)c3)c2=O)cc1OC | 111 | 7 | 0 | -19 | 99 | . | . | .
Cc1ccc2cc(CN(Cc3nnnn3C3CCCCC3)CC3CCCO3)c(=O)[nH]c2c1 (stereo not given) | 1.0*[inhibitor] | 6 | -20 | 2 | -3.0*[inhibitor] | 94 | -1 | 99
O=C(O)C1Cc2c([nH]c3ccccc23)C(c2ccc3c(c2)OCO3)N1 (stereo not given) | 97 | 0 | 13 | -9 | 6.0*[inhibitor] | 101 | -4 | 100
OCCN(CCO)CC(O)COc1ccc(Br)cc1 (stereo not given) | 94 | 3 | 3 | 0 | 97 | . | . | .

Source: PubChem
